This is an account of results in ChEMBL document CHEMBL1268997, “Synthesis and biological evaluation of 3-substituted-benzofuran-2-carboxylic esters as a novel class of ischemic cell death inhibitors” (Bioorg Med Chem Lett, 2010).

Experiment [1] has as its system H9c2. The experiment in a line: Cytoprotective activity against OGD-induced ischemic cell death in rat H9c2 cells assessed as cell death at 10 uM for 30 mins by DAPI analysis. The experiment is classed as functional. Summed up: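 H9c2 rat heart cells grown in DMEM with 10% FBS and penicillin/streptomycin at 37 °C in 5% CO2. Compound added 30 min before and during oxygen-glucose deprivation. Cells fixed with 0.5% Triton X-100 in PBS for 15 min, then DAPI-stained. Nuclei counted by fluorescence microscopy in three random fields of at least 300 cells to give % dead cells. Mean ± SEM.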

The subject of experiment [2] is H9c2. The experiment is described as follows: Cytoprotective activity against OGD-induced ischemic cell death in rat H9c2 cells assessed as cell death at 10 uM for 30 mins by LDH release assay. It counts as functional. Summed up: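 H9c2 rat heart cells grown in DMEM with 10% FBS and penicillin/streptomycin at 37 °C in 5% CO2. Pretreated with compound for 30 min, then kept on compound during oxygen-glucose deprivation. Cell death read as LDH released, expressed as a percentage of LDH released by full lysis with 0.1% Triton X-100. Mean ± SEM; Student's t-test.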

Experiment [3] can be described thus: Cytoprotective activity against OGD-induced ischemic cell death in Sprague-Dawley rat primary cardiac myocytes assessed as inhibition of cell death treated for 6 hrs by counting DAPI-stained nuclei. Particulars: Cardiac muscle cell.

With `COC(=O)c1oc2ccccc2c1NC(=O)CSc1ccccc1Br`, the Activity stood at 13.63% in experiment [1] and 41.01% in experiment [2].

A word on the EC50: it is the midpoint of the concentration-response curve. On to `COC(=O)c1oc2ccccc2c1NC(=O)CSc1ccc(OC)cc1`, for which the Activity is on record as 9.73% in experiment [1] and 40.34% in experiment [2]. The concentration for a half-maximal effect (EC50) in experiment [3] worked out at 752 nM.

For `COC(=O)c1oc2ccccc2c1NC(=O)CSc1ccc(C)cc1`, the figures for the Activity in experiment [1] and in experiment [2] were 21.57% and 56.39%, respectively.

Regarding `COC(=O)c1oc2ccccc2c1NC(=O)CSc1ccc([N+](=O)[O-])cc1`, the Activity in experiment [1] is given as 6.18%; in experiment [2], 30.21%. Moreover, the half-maximal effective concentration (EC50) in experiment [3] worked out at 532 nM.

With `COC(=O)c1oc2ccccc2c1NC(=O)CSc1ccc(N)cc1`, the Activity was found to be 16.54% in experiment [1] and 40.15% in experiment [2].

Regarding `COC(=O)c1oc2ccccc2c1NC(=O)COc1ccc(Br)cc1`, the Activity in experiment [1] is 13.17%; in experiment [2], 36.17%. Also, the EC50 in experiment [3] was determined as 1180 nM.

Take `COC(=O)c1oc2ccccc2c1NC(=O)CNc1ccc(Br)cc1`: the Activity in experiment [1] is 22.37%; in experiment [2] it was 60.32%.

Turning to `COC(=O)c1oc2ccccc2c1NC(=O)CNc1ccccc1`, the Activity in experiment [1] was found to be 21.04%; in experiment [2], 62.76%.

As for `COC(=O)c1oc2ccccc2c1NC(=O)CCc1ccccc1`, the Activity in experiment [1] was 15.94%; in experiment [2], 38.72%.

Consider `COC(=O)c1oc2cccc(Cl)c2c1NC(=O)CSc1ccc(Br)cc1`, for which the Activity in experiment [1] is given as 8.94%; in experiment [2] it was 35.48%. The EC50 in experiment [3] was 630 nM.

On to `COC(=O)c1oc2cccc(Cl)c2c1NC(=O)CCSc1ccccn1`, for which the Activity in experiment [1] was determined as 7.02%; in experiment [2], 29.46%. Also, in experiment [3], the concentration giving a half-maximal response (EC50) amounted to 557 nM.

As for `COC(=O)c1oc2ccccc2c1NC(=O)CCSc1ccccn1`, the Activity in experiment [1] came to 11.55%; in experiment [2] it was 36.07%. The EC50 in experiment [3] worked out at 929 nM.

`COC(=O)c1sc2ccccc2c1NC(=O)CSc1ccc(Br)cc1`: the Activity amounted to 13.92% in experiment [1] and 41.31% in experiment [2].

`COC(OC)[C@@]1(C)Oc2ccc(N)cc2[C@@H](N/C(=N/Cc2ccccc2)NC#N)[C@@H]1O`: the Activity in experiment [1] came to 15.54%; in experiment [2] it was 43.33%. In experiment [3], the 50% effective concentration (EC50) amounted to 1110 nM.

As to `COC(=O)c1oc2ccccc2c1NC(=O)CSc1ccc(Br)cc1`, the Activity is 10.59% in experiment [1] and 32.39% in experiment [2]. Further, the EC50 in experiment [3] came to 778 nM.

`COC(=O)c1oc2ccccc2c1NC(=O)CSc1ccccc1`: the values for the Activity in experiment [1] and in experiment [2] were 15.97% and 40.93%, respectively.

Take `COC(=O)c1oc2ccccc2c1NC(=O)CSc1cccc(Br)c1`: the figures for the Activity in experiment [1] and in experiment [2] were 16.85% and 39.51%, respectively.
